# Compound activity deposited in PubChem by several laboratories.
# Only some compounds are listed: those with a hit (about 0.7% of all), similar ones and a draw of the others.
# Xi reactivation = activators of inactive X chromosome reactivation, primary screen, imaging, XiGFP fibroblasts, GFP high-content imaging, set 2; hit rate 0.055% among 360,000; activation, % at 7.58 µM; XiGFP mouse fibroblasts, % GFP-positive cells imaging, 3 d; cells co-treated with 5-aza-dC sensitizer; scaled so ellipticine positive control = 100%;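 active = mean normalized replicate activation at least 10% and every replicate at or above 10%; inconclusive = only one of the two criteria met; inactive = mean below 10% and not all replicates reach 10%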;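 note: 0% = median of on-plate neutral control wells and 100% = ellipticine 6 µM median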
#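 Material: SV40-immortalized XiGFP fibroblast cells, line 68-5-11 | Buffer or medium: DMEM containing 5-aza-dC | Dosing: One concentration, pinned | Times: 3 d treatment, 15 min room-temperature fixation | Controls: Ellipticine 6 µM positive control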
# N-glyco inh = increase of ERlucT glycosylation luciferase signal, primary screen, N-linked glycosylation inhibitor project, D54 ERlucT cells, luminescence, set 2; D54 ERlucT glycosylation luciferase reporter, 24 h; percent of 100 nM tunicamycin response; reporter increase, % at 12.5 µM; hit rate 0.23% among 360,000;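 active = mean luciferase reporter signal, scaled so untreated is 0 and the glycosylation-blocking control 100, at or above a set limit in every replicate; inconclusive = mean reaches the limit but not every replicate does; inactive = mean below the limit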;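 note: luciferase carries N-glycosylation sites so blocking glycosylation raises the light; 0% = median of neutral control wells and 100% = median of 100 nM tunicamycin wells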
# NPR2 activator = human GC-B receptor activators, primary screen, HEK293 GC-B cells, cGMP TR-FRET, EC30 CNP; activation, % at 10 µM; AID 1920062, 2024; Atrial natriuretic peptide receptor 2 (Homo sapiens), P20594; hit rate 0.11% among 370,000; 0% at EC30 CNP, 100% saturating CNP;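 active = activation at 10 µM reaching about 35% in either raw or pattern-adjusted values, limit read from the data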
# CaV13 FRET inh = Primary screen for inhibitors of IQ motif and Ca2+-dependent inactivation inhibitor domain binding in CACNA1D, Förster resonance energy transfer in living cells, …. hit rate 0.098% among 340,000. AID 743397. inhibition, % at 12.3 µM. HEK cells, CFP/YFP FRET ICDI-IQ, plate reader, 10 min; percent FRET-ratio fall versus neutral wells;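 active = mean replicate inhibition of at least 30% and at least 1% of replicates passing that level; inconclusive = only one of the two criteria is met; inactive = neither criterion is met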;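 note: 0% = median of the neutral control wells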
# Vif imaging = HIV Vif self-association inhibitors, primary screen, imaging, HEK293T, single point; inhibition, % at 7.49 µM; hit rate 0.35% among 340,000; HEK293T cells, Vif self-association by quenched fluorescence, 24 h; AID 602346, 2012; in the data active = inhibition above about 50%, passing the limit was not always enough; inconclusive = no clear call, values can overlap the other calls; inactive = below about 31%
# GC-A act = GC-A stimulated cGMP production enhancers – HEK293 GC-A cells, cGMP TR-FRET, EC30 ANP, primary screen; 0% at EC30 ANP, 100% saturating ANP; AID 1671463, 2021; hit rate 0.14% among 370,000; activation, % at 10 µM; in the data active = activation above about 40%
# Target sequence (P16066 whole entry, looked up): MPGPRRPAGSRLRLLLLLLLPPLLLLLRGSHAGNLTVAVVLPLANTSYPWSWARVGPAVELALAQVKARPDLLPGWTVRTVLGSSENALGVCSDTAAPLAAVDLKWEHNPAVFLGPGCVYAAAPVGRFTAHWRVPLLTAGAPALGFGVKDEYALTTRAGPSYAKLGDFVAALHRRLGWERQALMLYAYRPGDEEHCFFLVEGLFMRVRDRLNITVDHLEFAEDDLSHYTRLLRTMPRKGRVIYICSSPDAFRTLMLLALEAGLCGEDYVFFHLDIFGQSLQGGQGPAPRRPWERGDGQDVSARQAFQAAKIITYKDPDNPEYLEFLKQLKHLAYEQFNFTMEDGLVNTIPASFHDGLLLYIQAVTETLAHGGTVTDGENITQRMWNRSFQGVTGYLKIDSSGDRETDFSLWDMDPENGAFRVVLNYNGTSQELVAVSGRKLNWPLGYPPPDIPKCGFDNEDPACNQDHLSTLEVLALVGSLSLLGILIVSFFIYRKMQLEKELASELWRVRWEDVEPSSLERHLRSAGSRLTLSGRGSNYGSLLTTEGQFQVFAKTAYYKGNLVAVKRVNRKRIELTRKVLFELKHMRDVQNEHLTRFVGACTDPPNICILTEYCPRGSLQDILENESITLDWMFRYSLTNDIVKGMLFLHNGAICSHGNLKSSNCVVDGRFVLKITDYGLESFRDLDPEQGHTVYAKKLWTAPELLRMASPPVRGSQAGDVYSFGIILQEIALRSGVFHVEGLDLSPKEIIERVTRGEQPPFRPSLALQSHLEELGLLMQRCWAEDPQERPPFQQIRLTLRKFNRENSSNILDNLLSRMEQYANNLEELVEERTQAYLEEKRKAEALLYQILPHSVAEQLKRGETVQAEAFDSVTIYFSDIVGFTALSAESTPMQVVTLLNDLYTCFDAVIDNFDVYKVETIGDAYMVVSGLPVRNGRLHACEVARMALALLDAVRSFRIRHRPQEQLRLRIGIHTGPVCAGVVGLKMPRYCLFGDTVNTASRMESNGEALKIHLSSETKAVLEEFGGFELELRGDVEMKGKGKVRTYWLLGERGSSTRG
# An asterisk follows results filed as active; i = inactive; ? = inconclusive; . = no result given; + = active, no number.
SMILES,Xi reactivation,N-glyco inh,NPR2 activator,CaV13 FRET inh,Vif imaging,GC-A act
O=C(C[C@H]1C[C@@H]2c3cc(NC(=O)CC4CC4)ccc3O[C@@H]2[C@H](CO)O1)NCc1ccncc1,0.5,.,.,.,.,.
CCc1nc2ccc(C(=O)NCCc3c[nH]c4ccccc34)cn2c1N(C=O)CCC(C)C,0.1,64.4*,3.7,38.2*,0.0,1.4
O=C1c2ccccc2C(=O)c2c1cccc2N1CCCC1,0.1,2.2,-9.3,-1.4,8.8,0.9
COCC#Cc1cnc2c(c1)C(=O)N([C@@H](C)CO)C[C@H](C)[C@H](CN(C)Cc1ccc(-c3ccccc3)cc1)O2,-0.3,.,.,.,.,.
COc1ccc(CCNC(=O)c2cc(S(=O)(=O)N3CCCCC3)c[nH]2)cc1OC,-0.4,1.5,-4.9,43.2*,29.2,-0.3
CCS(=O)(=O)N1CCCCN2[C@H](CO)[C@H](c3ccc(C#Cc4ccccc4OC)cc3)[C@@H]2C1,-0.1,.,.,.,.,.
O=C(Nc1ccc(Cl)cc1)N[C@H]1CC[C@H](CCn2cc(C3(O)CCCC3)nn2)O[C@H]1CO,0.3,.,.,.,.,.
CCCC(=O)Nc1ccc2c(c1)OC[C@H](C)N(C(=O)c1ccccc1F)C[C@@H](C)[C@@H](OC)CN(C)C2=O,0.3,.,.,.,.,.
C[C@H](CO)N1C[C@H](C)[C@H](CN(C)S(=O)(=O)c2cn(C)cn2)Oc2ccc(NC(=O)Nc3ccccc3)cc2C1=O,0.2,.,.,.,.,.
Oc1ccc(C(=S)N2CCCC2)cc1,0.0,1.3,-0.8,-2.5,1.4,-0.7
CC(/C=C\c1ccccc1)=C/C(=O)O,-0.1,2.2,2.3,-14.0,-3.5,5.2
Oc1ccc(/C=C/c2ccccc2F)c2cccnc12,.,.,2.2,.,.,7.6
CC(C)c1ccc(/C=C2\Oc3c(ccc(O)c3CN3CCN(C)CC3)C2=O)cc1,0.0,-1.2,1.8,+,4.9,4.9
Cn1cc(C(c2ccccc2OCC(=O)O)c2cn(C)c3ccccc23)c2ccccc21,0.2,2.3,-8.5,44.8*,i,-7.6
COc1ccc(/C=N/n2cncn2)cc1Cn1cc([N+](=O)[O-])cn1,0.3,-1.7,-3.2,4.7,13.9,0.6
S=C(c1ccc(-c2ccc(Cl)cc2Cl)o1)N1CCCC1,0.0,-2.5,30.1,-3.8,7.9,7.8
Cc1cc(NC(=O)c2ccc([N+](=O)[O-])cc2)no1,0.0,-0.3,2.3,-5.2,-0.6,-2.2
CC(=O)NC(c1cccc(F)c1)c1nc(-c2ccccc2C)cs1 (stereo not drawn),0.0,19.0,0.9,-4.8,0.3,-1.2
Cc1ccc(C(=O)CCS(=O)(=O)c2ccc(F)cc2)cc1,0.2,0.0,-6.1,-6.5,-11.0,52.5*
Cc1ccc(N2C(=O)Nc3ccccc3C2(O)C(=O)N2CCN(c3ccccn3)CC2)cc1C (stereo not drawn),-0.1,29.0*,-9.4,-3.4,2.3,-2.8
O=[N+]([O-])c1ncccc1OCCOc1ccc(Cl)cc1Cl,.,.,1.2,.,.,47.4*
S=c1nc[nH]c2nc[nH]c12,-0.1,247.3*,8.7,-5.4,-3.1,4.7
C[C@@H]1CN([C@@H](C)CO)C(=O)c2cc(C#CC3CCCCC3)cnc2O[C@@H]1CN(C)S(=O)(=O)c1ccccc1,-0.1,.,.,.,.,.
COc1ccc2[nH]c3c4c(ccc3c2c1)C(=O)C=CC4=O,12.2*,15.9,0.3,-15.9,51.5*,3.5
CN1CCN(CC(=O)Nc2cc(N(C)C)nc3ccccc23)CC1,0.1,43.8*,0.4,3.2,0.4,19.7
SMILES,Xi reactivation,N-glyco inh,NPR2 activator,CaV13 FRET inh,Vif imaging,GC-A act
CC(C)(C)S(=O)(=O)N1C[C@@H]2CC/C=C\C/C(c3ccccc3)=C\2[C@H]1CCO,0.3,38.3*,-2.8,-4.9,.,-0.3
Brc1ccc(C2=Nn3c(nnc3-c3n[nH]c4c3CCC4)SC2)cc1,.,41.9*,29.1,-2.5,12.9,28.9
O=C(Nc1cccc(-c2nc3ccccc3[nH]2)c1)c1cccc(NC(=O)c2ccco2)c1,.,-16.7,26.2,-7.2,72.2*,18.7
C[C@H]1CCCCO[C@@H](CN(C)CC2CCCCC2)[C@@H](C)CN([C@@H](C)CO)C(=O)c2cc(NC(=O)Nc3ccc4c(c3)OCO4)ccc2O1,-0.1,.,.,.,.,.
C(=N\Nc1nc2ccccc2[nH]1)/c1ccccn1,-0.1,-19.6,0.5,6.0,-0.5,-1.7
O=C(NS(=O)(=O)c1ccc(Cl)s1)c1ccccc1,0.2,1.9,1.9,46.2*,0.1,-0.1
O=C(CC1SC2=NCCN2C1=O)Nc1ccc(Br)cc1 (stereo not drawn),.,2.2,1.2,-5.5,53.3*,0.5
COc1cc(CC(=O)OCC(=O)Nc2ccc(N3CCOCC3)cc2)cc(OC)c1OC,0.7,2.5,-5.6,-1.9,-1.1,0.0
O=C(Cn1cc(C(=O)C(=O)N2CCOCC2)c2ccccc21)Nc1cccc(C(F)(F)F)c1,0.1,1.4,-2.1,-10.1,70.2*,1.0
Cc1ccc(S(=O)(=O)N2CCN(C(=O)c3c(-c4ccccc4)noc3C)CC2)cc1,-0.1,-2.8,1.7,-6.8,51.9*,-0.6
O=C1CN(c2nc(-c3ccccc3)c3cc(Cl)ccc3n2)c2ccccc2N1,.,13.8,-11.1,-10.2,-0.6,-5.3
COC(=O)COc1ccc2cc(-c3ccc(OC)cc3)c(=O)oc2c1,0.1,-1.5,22.1,-7.3,6.5,34.8
COc1ccc2c(c1)[C@H]1[C@H](CO2)[C@H](c2ccccc2)[C@]2(C)C(=O)Nc3cc(C)ccc3C(=O)N12,0.1,51.2*,-2.0,-4.9,-0.8,-4.0
C[C@H]1CN([C@@H](C)CO)C(=O)c2cc(NC(=O)Nc3ccccc3)ccc2O[C@@H]1CN(C)C(=O)Nc1ccc2c(c1)OCO2,-1.2,.,.,.,.,.
CCn1c(Cl)c(C=O)s/c1=N\S(=O)(=O)c1ccccc1,34.6*,-6.5,20.7,-2.7,12.6,7.1
CN1CCN(C(c2ccc(Cl)cc2)c2cc(Cl)c3cccnc3c2O)CC1 (stereo not drawn),0.4,33.3*,3.0,-7.8,7.3,-9.7
